Scp-1 inhibitor: Scp-1 phosphatase inhibitors, primary screen, biochemical, colorimetric, uHTS. 340,000 compounds, 0.88% hits. Recombinant Scp1, phosphopeptide, malachite green phosphate absorbance. inhibition, % at 20 µM. AID 493091, 2011. Carboxy-terminal domain RNA polymerase II polypeptide A small phosphatase 1 (Homo …;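 active = inhibition above about 50% at 20 µM, limit read from the data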
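Test system – truncated SCP-1 phosphatase (76-261aa) · Reagent – Phosphorylated 17-residue peptide substrate · Incubation – 45 min room-temperature reaction, 5 min colour, 30 min stabiliser · Detection – colorimetric phosphate reagent with accelerator and stabiliser, absorbance at 630 nm · Measure – % inhibition at 20 µM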
LMPTP inh: LMPTP phosphatase inhibitors, primary screen, biochemical, fluorescence intensity, uHTS; 360,000 compounds, 0.22% hits; Low molecular weight phosphotyrosine protein phosphatase (Homo sapiens), P24666; inhibition, % at 20 µM; recombinant LMPTP-A, OMFP fluorogenic substrate; AID 651560, 2012;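 active = compounds that cut the enzyme signal by at least half of the control window in the single-dose screen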
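Assay system: LMPTP-A enzyme. Input: 0.625 nM LMPTP-A final. Probe or stimulus: 400 µM OMFP. Compound dosing: single 20 µM dose. Schedule: 50 min dark incubation at room temperature. Detection: fluorescence intensity of OMFP turnover product. Read-out: percent inhibition versus substrate-only and uninhibited controls. Benchmarks: no-enzyme low control, uninhibited high control.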
DNMT1 block: human DNMT1 methyltransferase inhibitors, primary screen, biochemical, molecular beacon, fluorescence, HinP1I cleavage, uHTS; AID 588458, 2011; inhibition (reported as % activation of signal), % at 10 µM; 360,000 compounds, 0.83% hits; in the data active = inhibition above about 50%
HKDC1 inh: HKDC1 hexokinase inhibitors, primary screen, biochemical, fluorescence, uHTS; Q2TB90; recombinant HKDC1, G6PDH/diaphorase resazurin coupled fluorescence; inhibition, % at 20 µM; 340,000 compounds, 0.16% hits; AID 493160, 2011;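 active = inhibition above about 35% when tested at 20 µM, limit read from the data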
Target sequence (Q2TB90 whole entry, looked up): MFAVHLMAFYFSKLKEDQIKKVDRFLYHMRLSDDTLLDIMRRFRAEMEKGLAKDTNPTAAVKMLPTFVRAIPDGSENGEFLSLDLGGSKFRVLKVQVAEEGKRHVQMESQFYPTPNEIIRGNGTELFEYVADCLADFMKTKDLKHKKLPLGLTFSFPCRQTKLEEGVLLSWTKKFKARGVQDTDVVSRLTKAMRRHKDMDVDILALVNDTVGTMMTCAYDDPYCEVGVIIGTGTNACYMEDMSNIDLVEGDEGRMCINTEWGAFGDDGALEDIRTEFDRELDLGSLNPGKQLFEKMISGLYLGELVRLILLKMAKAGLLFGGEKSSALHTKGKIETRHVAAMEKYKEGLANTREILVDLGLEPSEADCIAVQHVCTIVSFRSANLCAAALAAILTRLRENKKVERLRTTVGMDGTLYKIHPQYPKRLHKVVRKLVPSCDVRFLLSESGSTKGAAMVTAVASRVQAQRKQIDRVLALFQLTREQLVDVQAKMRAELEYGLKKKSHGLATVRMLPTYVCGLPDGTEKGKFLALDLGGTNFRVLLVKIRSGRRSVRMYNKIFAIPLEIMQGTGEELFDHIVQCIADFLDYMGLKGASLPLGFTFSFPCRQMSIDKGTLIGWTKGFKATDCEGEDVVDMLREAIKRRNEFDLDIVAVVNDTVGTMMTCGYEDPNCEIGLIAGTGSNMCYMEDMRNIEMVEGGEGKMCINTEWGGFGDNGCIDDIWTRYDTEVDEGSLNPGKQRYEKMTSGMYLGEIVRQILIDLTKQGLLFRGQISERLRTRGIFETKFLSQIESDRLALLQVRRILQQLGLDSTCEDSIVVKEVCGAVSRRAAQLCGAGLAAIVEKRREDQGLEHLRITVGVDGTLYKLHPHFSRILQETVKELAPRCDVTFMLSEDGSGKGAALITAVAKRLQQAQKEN
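Test system: HK5 enzyme. Quantity: 5 µg/mL HK5 final. Reagent: glucose and ATP substrates. Schedule: 90 min reaction incubation at room temperature, dark. Technique: resazurin-to-resorufin fluorescence via G6PDH and diaphorase coupling, 525/613 nm. Control set: DMSO wells with and without enzyme mix.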
STEP block: STEP phosphatase inhibitors, primary screen, biochemical, fluorescence intensity, uHTS | 360,000 compounds, 0.25% hits | recombinant STEP, OMFP fluorogenic substrate | inhibition, % at 20 µM;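 active = inhibition at 20 µM, scaled per plate between control wells, above about 37%, limit read from the data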
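System: isolated STEP enzyme; schedule: 20 min enzyme reaction at room temperature, protected from light; medium: Bis-Tris buffer pH 6.0, 2.5 mM DTT, 0.005% Tween 20; signal: fluorescence, 480/540 nm; dosing: single compound dose of 20 µM, 1% DMSO final; also added: OMFP substrate, 25 µM final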
SUMO1 PPI mod: modulators of SUMO1 protein-protein interactions, primary screen, biochemical, uHTS. SUMO1 binding to a labelled peptide, TR-FRET, 1 h. Small ubiquitin-related modifier 1 (Homo sapiens), P63165. inhibition, % at 20 µM. 360,000 compounds, 0.33% hits; in the data active = inhibition above about 37%
DNMT1 inh conf: DNMT1 methyltransferase inhibitor retest, confirmation, biochemical, molecular beacon, fluorescence, single concentration; shares compounds with DNMT1 block; inhibition, % at 10 µM; DNMT1 molecular beacon HinP1I cleavage; 2,300 compounds, 8% hits;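 active = average inhibition of at least 30% in the single-concentration confirmation test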
DNMT1 interf: counter-screen for DNMT1 inhibitors: spectral interference; shares compounds with DNMT1 block; DNMT1 molecular beacon spectral interference counterscreen, fluorescence 485/520; activation (fluorescence interference), % at 10 µM; 2,300 compounds, 1% hits;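 active = activation of at least 30% at 10 µM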;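 also: DNMT1 catalytic domain with a HinP1I cleavage step and a FAM/dabcyl DNA beacon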
A number is an active result; i = inactive; nt = no result given. A selection: hits, their analogues and other compounds. The true share with any hit is near 1.8%.

SMILES	Scp-1 inhibitor	LMPTP inh	DNMT1 block	HKDC1 inh	STEP block	SUMO1 PPI mod	DNMT1 inh conf	DNMT1 interf
CCOC(=O)c1cc(-c2ccc(/C=N\n3cnnc3)o2)ccc1Cl	i	i	i	i	i	i	nt	nt
O=C1NC(=S)N/C1=C/c1cccc([N+](=O)[O-])c1	i	i	i	i	i	i	nt	nt
O=C(COc1ccccc1[N+](=O)[O-])Nc1ccc(NC(=O)c2cc3ccccc3o2)cc1	i	i	59	i	i	i	i	i
Nc1c(N(CCC2=CCCCC2)C(=O)COc2ccc(F)cc2Cl)c(=O)[nH]c(=O)n1Cc1ccccc1	i	i	54	i	i	i	i	i
CCc1cc(=O)oc2cc(C)c(CN3CCCC3)c(O)c12	i	i	87	i	i	i	i	i
CCOc1ccc(-c2nnc3sc(COc4ccc(C)cc4)nn23)cc1	i	i	i	i	i	i	nt	nt
O=C(COc1ccc(/C=N/NC(=O)c2cc3ccccc3o2)cc1Br)Nc1ccccc1	83	i	64	i	64	i	i	i
O=C1N/C(=C/c2ccc(Br)cc2)C(O)=C1C=NCc1ccccc1	i	i	62	i	i	i	i	i
O=C1CN(c2nc(-c3ccccc3)c3ccccc3n2)c2ccccc2N1	i	i	61	i	i	i	i	i
CC(C)Nc1ncnc2c1ncn2[C@H]1CN(Cc2cccs2)C[C@@H](CO)O1	nt	i	i	nt	i	i	nt	nt
COc1ccc(CN2C(=O)CCC2(C)c2nnnn2-c2ccc3c(c2)OCCO3)cc1 (centres undefined)	nt	i	nt	nt	nt	i	nt	nt
O=C(N/N=C/c1ccco1)c1cccc(S(=O)(=O)Nc2ccccc2Cl)c1	i	i	55.8	i	i	i	i	i
c1ccc(-c2nc(-n3nc4ccccc4n3)nc3ccccc23)cc1	i	i	i	i	i	i	nt	nt
N=C1/C(=C\c2ccc(-c3cc(Cl)cc(Cl)c3)o2)C(=O)N=C2SC=C(c3ccccc3)N12	i	i	i	i	i	i	nt	nt
Cc1nn(-c2ccccc2)c(C)c1/C=N/n1c(-c2ccc(Cl)cc2)n[nH]c1=S	i	i	57.4	i	i	i	i	i
Cc1cccc(C)c1NC(=O)C(c1ccccc1)N1CCN(c2ccc(C(F)(F)F)cn2)CC1 (centres undefined)	nt	i	i	nt	i	i	nt	nt
O=C(OCC(=O)C12CC3CC(CC(C3)C1)C2)c1ccc(O)cc1O	i	i	i	i	i	i	nt	nt
Cc1nn(Cc2ccc(Cl)cc2)c(C)c1NC(=O)CSc1nc2c(c(C(F)(F)F)n1)CCc1ccccc1-2	i	i	51	i	i	i	i	i
Cn1c(SCC(=O)c2cc(Cl)c(Cl)s2)nnc1-c1ccco1	i	i	52	i	i	i	i	i
Cc1cccc(C)c1NC(=O)C(c1ccncc1)n1c(=O)c(-c2cc3ccccc3[nH]2)nc2ccccc21 (centres undefined)	nt	i	nt	nt	nt	i	nt	nt
CCC1SC2=NC(C)=C(C(=O)OCC(C)C)C(/C=C/c3ccccc3OC)N2C1=O (centres undefined)	i	i	i	i	i	i	nt	nt
COc1cc(OC)c2ccc(=O)oc2c1C(CCN1CCOCC1)c1ccc2c(c1)OCO2 (centres undefined)	i	i	61	i	i	i	i	i
O=C(c1ccccc1)c1coc2c1C(=O)c1ccccc1C2=O	i	i	i	i	i	i	nt	nt
Cc1ccc(C(=O)Nc2nc(C(N)Cc3ccc(C(F)(F)F)cc3)cs2)cc1 (centres undefined)	nt	i	i	nt	i	i	nt	nt
CCOC(=O)C1=C(COC(=O)COc2ccc(C(=O)CC)cc2)NC(=O)NC1C (centres undefined)	i	i	i	i	i	i	nt	nt
CCc1ccc(CNC(=O)CCn2ccc3cc(S(=O)(=O)N4CCCC4)ccc32)cc1	i	i	i	i	i	i	nt	nt

Screens as filed in PubChem BioAssay.
